Calls of active or inactive are those of the source. The calls are words filed in the database; no cut-off is given here.
What was measured:
[1] = tested on: Monocyte; assay: Effect on LPS-induced IL-6 production in human monocytes at 0.03906 to 20 uM preincubated for 30 mins before LPS stimulation measured after 20 hrs by ELISA; format: functional, cell-based
[2] = tested on: Mus musculus; assay: Inhibition of LPS-stimulated IL-6 production in CSF-1 primed mouse at 40 mg/kg, po administered 4.5 hr before LPS challenge and CSF-1 priming measured […] after LPS challenge; format: functional
[3] = tested on: Osteoclast; assay: Inhibition of human osteoclast degradation of bone assessed as reduction in actin ring formation per cm2 of bone at 10 uM […] by immunocytochemistry (reference value: 1546 +/- 232 /cm2 of bone)
[4] = tested on: Mus musculus; assay: Inhibition of thioglycolate-induced macrophage influx into peritoneal cavity in mouse at 20 mg/kg, po BID starting 1 hr before thioglycolate challenge for 4 days; format: functional
Method in brief: (§1)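 Female C3H/HEN mice (22-26 g) were dosed orally with compound suspended in 0.5% hydroxypropylmethylcellulose/0.1% Tween 80 (0.2 ml per mouse). Thioglycolate (1.5 ml) was injected i.p. on day 0. On day 4, the peritoneum was lavaged with 5 ml cold PBS containing 40 units/ml heparin, and cells were counted by hemocytometer in 0.1% crystal violet. Data are mean ± SEM; Dunnett's test.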

[5] = tested on: Osteoclast; assay: Inhibition of human osteoclast degradation of bone assessed as bone slice resorbed at 3 uM after 3 days by immunocytochemistry (reference value: 26.6 +/- 4.7 %); format: functional; settings: 72 h
[6] = Inhibition of human GST-tagged PKA using biotin-(6-amino caproic acid)-LRRASLGKKK-amide as substrate after 70 mins by scintillation proximity assay
Method in brief: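 Catalytic domains of human kinases expressed, isolated and assayed with ATP and the appropriate peptide substrate. Compound tested as a 10- to 12-point dose-response with a top concentration of 20 μM.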

[7] = tested on: Monocyte; assay: Effect on LPS-induced TNF production in human monocytes at 0.03906 to 20 uM preincubated for 30 mins before LPS stimulation measured after 20 hrs by ELISA; format: functional, cell-based
[8] = biological target: Protein kinase C alpha type (Homo sapiens, UniProt P17252); assay: Inhibition of human PKCa catalytic domain after by scintillation counting
Method in brief: (§2)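 Catalytic domains of the human kinases were expressed, isolated and assayed with ATP and the appropriate substrate. Compound was tested as a 10- to 12-point dose-response up to a maximal 20 μM.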

[9] = tested on: Mus musculus; assay: Inhibition of LPS-stimulated TNF production in mouse at 40 mg/kg, po administered 0.5 hr before LPS challenge measured […] after LPS challenge; format: functional
[10] = tested on: Osteoclast; assay: Inhibition of human osteoclast degradation of bone assessed as reduction in actin ring formation per cm2 of bone at 1 uM after 3 days by immunocytochemistry (reference value: 1546 +/- 232 /cm2 of bone); format: functional
[11] = tested on: Mus musculus; assay: Inhibition of thioglycolate-induced macrophage influx into peritoneal cavity in mouse at 80 mg/kg, po BID administered 7 days before and 4 days after thioglycolate challenge; format: functional; method in brief: as §1
[12] = biological target: [Pyruvate dehydrogenase (acetyl-transferring)] kinase isozyme 4, mitochondrial (Homo sapiens, UniProt Q16654); assay: Inhibition of human His-tagged PDHK4 using biotin-YHGHSMSDPGVSYRRR-amide as substrate after 20 mins by scintillation proximity assay; method in brief: as §2
Sequence of [Pyruvate dehydrogenase (acetyl-transferring)] kinase isozyme 4, mitochondrial (Q16654 whole entry): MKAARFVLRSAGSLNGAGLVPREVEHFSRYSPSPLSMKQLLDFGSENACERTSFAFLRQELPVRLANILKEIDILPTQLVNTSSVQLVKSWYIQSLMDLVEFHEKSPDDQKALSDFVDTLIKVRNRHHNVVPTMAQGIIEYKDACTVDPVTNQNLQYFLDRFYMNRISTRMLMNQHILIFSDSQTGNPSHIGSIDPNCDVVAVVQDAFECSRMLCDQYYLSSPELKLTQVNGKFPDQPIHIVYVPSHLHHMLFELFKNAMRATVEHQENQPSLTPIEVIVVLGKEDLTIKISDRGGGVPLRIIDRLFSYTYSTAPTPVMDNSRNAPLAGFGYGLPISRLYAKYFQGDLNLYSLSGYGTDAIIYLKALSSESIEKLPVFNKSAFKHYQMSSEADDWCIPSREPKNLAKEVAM

[13] = tested on: HFF; assay: Growth inhibition of serum-stimulated HFF after 3 days by spectrophotometry; format: cell-based; settings: Homo sapiens, 72 h
Method in brief: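 Cells cultured so that added serum or growth factor gave linear growth. Compound tested as a 10- to 12-point dose-response with a top concentration of 20 μM.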

[14] = tested on: Monocyte; assay: Inhibition of LPS-stimulated growth of freshly isolated human monocytes at 1 uM preincubated for 30 mins before inducer addition measured after 5 days by WST-1 method; format: functional; settings: read-out: GI
[15] = tested on: Monocyte; assay: Effect on LPS-induced PGE2 production in human monocytes at 0.03906 to 20 uM preincubated for 30 mins before LPS stimulation measured after 20 hrs by ELISA; format: functional, cell-based
[16] = tested on: Macrophage; assay: Effect on LPS-induced PGE2 production in CSF-1-stimulated human macrophages at 0.03906 to 20 uM preincubated for 30 mins before LPS stimulation measured after 20 hrs by ELISA; format: functional, cell-based
[17] = tested on: Osteoclast; assay: Inhibition of human osteoclast degradation of bone assessed as reduction in actin ring formation per cm2 of bone at 3 uM after 3 days by immunocytochemistry (reference value: 1546 +/- 232 /cm2 of bone); format: functional
[18] = tested on: Mus musculus; assay: Inhibition of thioglycolate-induced macrophage influx into peritoneal cavity in mouse at 20 mg/kg, po BID administered 7 days before and 4 days after thioglycolate challenge; format: functional; method in brief: as §1
[19] = organism: Rattus norvegicus; assay: Inhibition of PTH-induced Wistar rat calvarial bone degradation assessed as reduction in DPPD level in media at 1 to 100 uM after 48 hrs; format: functional
Method in brief: (§3)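 Rat calvaria incubated with PTH plus compound for two consecutive 48-h periods. Medium from the second period assayed for deoxypyridinoline crosslinks (DPPD).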

[20] = biological target: Protein kinase C beta type (Homo sapiens, UniProt P05771); assay: Inhibition of human PKCb1 catalytic domain after by scintillation counting; method in brief: as §2
Sequence of Protein kinase C beta type (P05771 whole entry, the tested form may be a part): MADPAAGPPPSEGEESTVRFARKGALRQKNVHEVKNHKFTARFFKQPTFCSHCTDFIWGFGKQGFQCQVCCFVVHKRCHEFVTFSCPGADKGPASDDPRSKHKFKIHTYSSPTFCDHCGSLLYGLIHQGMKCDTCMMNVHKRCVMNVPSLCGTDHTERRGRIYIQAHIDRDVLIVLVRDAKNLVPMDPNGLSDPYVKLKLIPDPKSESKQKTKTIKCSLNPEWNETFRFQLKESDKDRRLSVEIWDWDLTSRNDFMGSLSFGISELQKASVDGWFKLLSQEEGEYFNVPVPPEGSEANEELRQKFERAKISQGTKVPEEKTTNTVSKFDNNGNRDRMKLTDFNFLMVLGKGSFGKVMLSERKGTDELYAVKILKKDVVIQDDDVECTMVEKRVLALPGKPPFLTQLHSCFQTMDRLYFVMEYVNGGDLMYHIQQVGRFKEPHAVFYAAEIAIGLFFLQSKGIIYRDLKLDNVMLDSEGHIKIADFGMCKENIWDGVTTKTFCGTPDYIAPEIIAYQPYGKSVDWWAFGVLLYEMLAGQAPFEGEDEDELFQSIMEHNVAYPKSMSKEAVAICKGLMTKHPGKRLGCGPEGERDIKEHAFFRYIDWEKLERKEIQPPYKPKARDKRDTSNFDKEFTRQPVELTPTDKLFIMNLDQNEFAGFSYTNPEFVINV

[21] = tested on: PBMC; assay: Effect on LPS-induced TNF production in human PBMC at 0.03906 to 20 uM preincubated for 30 mins before LPS stimulation measured after 20 hrs by ELISA; format: functional, cell-based
[22] = organism: Rattus norvegicus; assay: Inhibition of PTH-induced Wistar rat calvarial bone degradation assessed as reduction in DPPD level in media at 0.1 uM after 48 hrs; format: functional; method in brief: as §3
[23] = tested on: Mus musculus; assay: Inhibition of LPS-stimulated TNF production in CSF-1 primed mouse at 20 to 80 mg/kg, po administered 4.5 hr before LPS challenge and CSF-1 priming measured […] after LPS challenge; format: functional, organism-based
[24] = tested on: Macrophage; assay: Effect on LPS-induced IL-6 production in CSF-1-stimulated human macrophages at 0.03906 to 20 uM preincubated for 30 mins before LPS stimulation measured after 20 hrs by ELISA; format: functional, cell-based
[25] = Protein binding in cell-culture media with mouse plasma at 3 uM; format: ADME, cell-free; settings: read-out: PB (converted)
Method in brief: (§4)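 Compound at 3 μM was added to triplicate samples and incubated 1 h at 37°C. Samples were centrifuged through a 30,000-MW filter (1,500 × g, 15 min, 4°C). Percent bound was calculated from compound concentrations in the filtrate and retentate.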

[26] = tested on: Mus musculus; assay: Inhibition of thioglycolate-induced macrophage influx into peritoneal cavity in mouse at 20 to 80 mg/kg, po BID; format: functional, organism-based; settings: TDE = time-dependent effect; method in brief: as §1
[27] = tested on: Osteoclast; assay: Inhibition of human osteoclast degradation of bone assessed as reduction in 23C6(+) cells with more than 3 nuclei per cm2 of bone at 1 uM after 3 days by immunocytochemistry (reference value: 854 +/- 122 cells/cm2 of bone); format: functional
[28] = tested on: Osteoclast; assay: Inhibition of human osteoclast degradation of bone assessed as bone slice resorbed at 10 uM after 3 days by immunocytochemistry (reference value: 26.6 +/- 4.7 %); format: functional; settings: 72 h
[29] = tested on: Mus musculus; assay: Inhibition of LPS-stimulated TNF production in mouse at 20 to 80 mg/kg, po administered 4.5 hr before LPS challenge and measured […] after LPS challenge; format: functional, organism-based
[30] = Protein binding in cell-culture media with human plasma at 3 uM; format: ADME, cell-free; settings: read-out: PB (converted); method in brief: as §4

IC50 [6]: > 10 µM | IC50 [8]: > 13 µM | IC50 [12]: > 28 µM | IC50 [20]: > 13 µM | fraction unbound at 3 µM [25]: 0.07 | fraction unbound at 3 µM [30]: 0.02
Compound: COc1ccc(COc2ccc(Cc3cnc(N)nc3N)cc2OC)cc1 [GW632580X]
Activity [1]: inactive | inhibition in vivo at 40 mg/kg [2]: 49% | Activity [3]: 0 /cm2 | inhibition in vivo at 20 mg/kg [4]: 17% | bone resorption (%) at 3 µM [5]: 1.5% | Activity [7]: inactive | inhibition in vivo at 40 mg/kg [9]: 68% | Activity [10]: 479 /cm2 | inhibition in vivo at 80 mg/kg [11]: 45% | IC50 [13]: > 30 µM | inhibition of growth at 1 µM [14]: 50% | Activity [15]: inactive | Activity [16]: inactive | Activity [17]: 148 /cm2 | inhibition in vivo at 20 mg/kg [18]: 8% | inhibition [19]: Active | Activity [21]: inactive | inhibition [22]: 80% | inhibition [23]: Active | Activity [24]: inactive | inhibition [26]: tde | Activity [27]: 244 /cm2 | bone resorption (%) at 10 µM [28]: 1.2% | inhibition [29]: Active
